99 molecules from ChEMBL document CHEMBL4513216, “Probing the Open Global Health Chemical Diversity Library for Multistage-Active Starting Points for Next-Generation Antimalarials” (ACS Infect Dis, 2020) can be followed below.

SMILES strings stand for the structures.

The series is described as follows: Toxicity liver stage against HepG2, at 10uM. Type of series: cell-based. The settings on record: human, HepG2-A16-CD81EGFP cells; read-out: INHIBITION
More on the design: test concentration 10 uM, cell line HepG2-A16-CD81EGFP. An outline of the steps: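 Uninfected HepG2-A16-CD81EGFP cells, 3 × 10^3 per well, 1536-well, plated on prespotted compound at 10 μM final, parasite-free screening media added to match infected plates; puromycin 10 μM positive, DMSO 0.5% negative; run in parallel with 48 h PbLuc assay at 37 °C, 5% CO2; viability by CellTiter-Glo luminescence, normalized to controls.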
Consider `O=C(NCCCN1CCCC1=O)Nc1ccc(Br)cc1Cl`, for which the cytotoxicity at 10 µM was -2.18%.

As to `CN1C[C@@H](N)C[C@H]1c1nc(-c2ccc3c(c2)OCO3)no1`, the cytotoxicity at 10 µM was -3.75%.

On to `CC(=O)N1N=C(c2ccco2)OC1C(=O)NCCc1ccc(F)cc1` (centres undefined), for which the cytotoxicity at 10 µM was -1.92%.

In the case of `O=C(NCC1CCOCC1)c1cc(-c2ccc3c(c2)CCO3)n[nH]1`, the cytotoxicity at 10 µM was 2.63%.

Turning to `COc1cccc(-c2nc(C)c(C(=O)N[C@H](CO)CCSC)s2)c1`, the cytotoxicity at 10 µM worked out at 4.63%.

Regarding `CC1CCCN(C(=O)c2nnn(-c3ccc(C(F)(F)F)cc3)n2)C1` (centres undefined), the cytotoxicity at 10 µM was -3.43%.

With `COCCN(C)C(=O)c1nc2c(s1)CCCN2C`, the cytotoxicity at 10 µM is -143%.

For the molecule `CC1CCc2nc(O)c(C(=O)NCCCN3CCN(C)CC3)cc2C1` (centres undefined), the cytotoxicity at 10 µM was -11.6%.

Consider `Cc1csc(CCNC(=O)c2cc3c(nc2O)CCC(C)C3)n1` (centres undefined), for which the cytotoxicity at 10 µM was -3.91%.

As for `NC(=O)c1cnc(NC2CC2)nc1CCNC(=O)Cc1ccccc1`, the cytotoxicity at 10 µM turned out to be 4.44%.

For `Cc1nc(C(=O)N2CCOC(Cc3ccccc3)C2)co1` (centres undefined), the cytotoxicity at 10 µM was -3.24%.

As for `NCCn1nc(C2CCN(Cc3ccccc3Cl)C2)c2nccnc21` (centres undefined), the cytotoxicity at 10 µM was -14.9%.

On to `Cc1ccc(S(=O)(=O)Nc2ccc(N3CCOCC3)cn2)cc1`, for which the cytotoxicity at 10 µM came to 3.92%.

For `CC(C)CC1(C(=O)NCc2nncn2C2CC2)CCC1`, the cytotoxicity at 10 µM is -1.22%.

With `CS(=O)(=O)NCc1ccc(C(=O)NCc2ccc3c(c2)CCC3)o1`, the cytotoxicity at 10 µM was -5.61%.

With `Cc1noc(CCCC(=O)N(CC2CCOC2)C2CC2)n1` (centres undefined), the cytotoxicity at 10 µM is 13%.

As for `CCCn1nc(C(=O)NC2(c3ccc(Cl)cc3)CCCC2)ccc1=O`, the cytotoxicity at 10 µM was determined as 9.46%.

In the case of `CN(c1ncccc1C#N)C1CCN(CCc2ccccn2)CC1`, the cytotoxicity at 10 µM turned out to be 0.926%.

As to `Cc1ccc(S(C)(=O)=O)cc1NCC(=O)NCCC1=CCCCC1`, the cytotoxicity at 10 µM was found to be 0.846%.

As to `CC(C)(C)CC(NC(=O)N1CCC(C(N)=O)CC1)C(F)(F)F` (centres undefined), the cytotoxicity at 10 µM was -1.14%.

On to `CCC(C)(CC(=O)OC)NCc1nc(C)no1` (centres undefined), for which the cytotoxicity at 10 µM was -5.69%.

Regarding `Cn1cnnc1CNC(=O)c1ccc(Br)cc1O`, the cytotoxicity at 10 µM is -4.06%.

`CCC(CC)(CNC(=O)OC(C)(C)C)NC(=O)C1CCOCC1`: the cytotoxicity at 10 µM amounted to 1.85%.

Consider `CCOCCCC(=O)Nc1[nH]nc(-c2ccncc2)c1C`, for which the cytotoxicity at 10 µM worked out at 7.98%.

Turning to `O=C(c1coc(-c2ccccc2)n1)N1CCCC1`, the cytotoxicity at 10 µM was determined as 5.47%.

With `Clc1ccccc1CNC(Cn1cncn1)c1ccccc1` (centres undefined), the cytotoxicity at 10 µM is -2.88%.

As for `O=C(NCC(O)c1ccc(F)cc1F)c1cccc(F)c1` (centres undefined), the cytotoxicity at 10 µM was found to be 7.43%.

With `Cc1nn(C)c(N2CCCN(C)CC2)c1CNC(=O)C(C)(C)C`, the cytotoxicity at 10 µM is -12%.

Take `CCc1cccc(NC(=O)NC2CCc3nc(C)nn3C2)c1` (centres undefined): the cytotoxicity at 10 µM is -12.5%.

On to `CC(C)(C(=O)NCc1ccc(C#N)cc1)n1cc(Br)cn1`, for which the cytotoxicity at 10 µM worked out at 12.4%.

Regarding `O=S(=O)(c1ccc(F)cc1)N1CCN(CCCn2ccnc2)CC1`, the cytotoxicity at 10 µM was -5.63%.

For `O=C(NC1CCS(=O)(=O)C1)c1ccc(-c2ccc(F)cc2)s1` (centres undefined), the cytotoxicity at 10 µM was -2.32%.

As for `Cc1cc(CNC(=O)C2CCCN2C(=O)OC(C)(C)C)no1` (centres undefined), the cytotoxicity at 10 µM was -4.12%.

With `CC(C)CC(C#N)NC(=O)COC1CCCCC1` (centres undefined), the cytotoxicity at 10 µM came out at 5.42%.

Consider `Cc1ccc(CCNC(=O)c2cccnc2)o1`, for which the cytotoxicity at 10 µM was -0.996%.

Regarding `Cc1n[nH]c(C2CN(C(=O)c3ccn(C)c(=O)c3)CCO2)n1` (centres undefined), the cytotoxicity at 10 µM was -5.3%.

For `COc1cccc(CN(C(=O)NC2CC2)C2CCC(O)CC2)c1` (centres undefined), the cytotoxicity at 10 µM was determined as 6.8%.

Turning to `Cc1cccc(C(=O)N2CCN(CCOC(C)C)CC2)n1`, the cytotoxicity at 10 µM was -0.0394%.

For `CN(C(=O)Nc1cccc(C#N)c1)C1CCN(c2ccccn2)CC1`, the cytotoxicity at 10 µM turned out to be 1.66%.

Regarding `Brc1ccc(NCc2ccc(Cn3ccnc3)cc2)nc1`, the cytotoxicity at 10 µM worked out at 21.8%.

On to `NC(=O)CCSc1n[nH]c(-c2ccc3c(c2)CCC3)n1`, for which the cytotoxicity at 10 µM was -0.302%.

`Cn1ccnc1COc1ccc(CSc2nncn2C2CC2)cc1`: the cytotoxicity at 10 µM came to 3.67%.

In the case of `COc1cccc(N2CCC(CNC(=O)NCc3ccco3)C2)c1` (centres undefined), the cytotoxicity at 10 µM was -127%.

Consider `CC(C)N(Cc1ccccc1)Cc1csc(-c2ncccn2)n1`, for which the cytotoxicity at 10 µM amounted to 7.76%.

Turning to `CC(=O)N(CCc1nc(-c2cc(C(N)=O)co2)cs1)C(C)C`, the cytotoxicity at 10 µM is -4.91%.

For `CC1(c2ccc(Br)cc2)CC(=O)N(CCC(N)=O)C1=O` (centres undefined), the cytotoxicity at 10 µM is -3.74%.

On to `Cc1ccc(CN(C)C)cc1NC(=O)C1CC1`, for which the cytotoxicity at 10 µM is 1.32%.

For the molecule `CNC(=O)COc1c(C(C)=O)ccc(Cl)c1Cl`, the cytotoxicity at 10 µM is -0.769%.

Consider `CCN(CCNC(=O)C1CCN(C(C)=O)CC1)c1ccccc1C`, for which the cytotoxicity at 10 µM was -6.19%.

For `CN(C)c1ccc(NC(=O)N2CCCC2c2ccsc2)cn1` (centres undefined), the cytotoxicity at 10 µM was -7.81%.

`Cc1nc(S(=O)(=O)N2CCSCC2)cn1C`: the cytotoxicity at 10 µM was -9.09%.

`COCC(=O)N(C)Cc1ccc(OCc2cccs2)cc1`: the cytotoxicity at 10 µM came to 1.73%.

As for `CC(C)S(=O)(=O)NCC1CCCN(C(=O)c2ccc3c(c2)CCC3)C1` (centres undefined), the cytotoxicity at 10 µM was -14.7%.

As to `CCc1nc(N2CCC3(CC2)OCCCC3O)ncc1C` (centres undefined), the cytotoxicity at 10 µM amounted to 7.41%.

On to `COCC1CCN(C(=O)c2cn(Cc3ccccc3C(F)(F)F)nn2)C1` (centres undefined), for which the cytotoxicity at 10 µM worked out at 6.86%.

`CCn1c(C2CCCN(Cc3ccc(OC)c(C)c3C)C2)nn(C)c1=O` (centres undefined): the cytotoxicity at 10 µM is 5.52%.

With `CCCn1ncc(C(=O)N2CCN(C(=O)c3ccc[nH]3)CC2)c1C`, the cytotoxicity at 10 µM was -151%.

Consider `COc1nccnc1N1CCN(Cc2ccc(F)cc2)C(=O)C1`, for which the cytotoxicity at 10 µM is 1.27%.

For `CCCOCCn1ncc(N2CCCC2)cc1=O`, the cytotoxicity at 10 µM was -10.7%.

For the molecule `CCc1cc(CN(C)C(=O)c2cnn[nH]2)on1`, the cytotoxicity at 10 µM turned out to be 7.48%.

As to `CCOCC(=O)N1CCC(c2nc(-c3cccnn3)no2)CC1`, the cytotoxicity at 10 µM was -3.3%.

For the molecule `Cn1c(-c2ccccc2Cl)nc2cc(C(=O)NCC3(CO)CC3)cnc21`, the cytotoxicity at 10 µM is -4.33%.

Regarding `O=C(C1CNCCO1)N1CCC(c2cc(N3CCCC3)ncn2)CC1` (centres undefined), the cytotoxicity at 10 µM stood at 6.15%.

In the case of `CO[C@H]1CNC[C@@H]1NC(=O)c1cc(C)nc2c(C)c(C)ccc12`, the cytotoxicity at 10 µM turned out to be 0.936%.

In the case of `Cn1c(-c2ccccc2Cl)nc2cc(C(=O)NCCOCCO)cnc21`, the cytotoxicity at 10 µM is -0.951%.

Turning to `Cc1cc(N2CCOC(C(F)(F)F)C2)nc(-c2ccccc2O)n1` (centres undefined), the cytotoxicity at 10 µM was -0.238%.

In the case of `CN(Cc1cc(-c2ccccc2)no1)Cc1nccn1C`, the cytotoxicity at 10 µM was -2.27%.

Consider `CN(C)CC(C)(C)CN1CCC(c2ccnc(-c3cccc(O)c3)c2)C1` (centres undefined), for which the cytotoxicity at 10 µM came to 3.36%.

Turning to `CCNc1ccnc(NCc2cn3nc(C)sc3n2)n1`, the cytotoxicity at 10 µM was -3.41%.

Turning to `Cc1cc(C)n(CC(C)NCc2nncn2C2CCCCC2)n1` (centres undefined), the cytotoxicity at 10 µM was -3.26%.

Consider `CO[C@H]1CN(C(=O)c2ccc(-c3cc[nH]n3)cc2)CC[C@H]1N`, for which the cytotoxicity at 10 µM came to 5.29%.

With `CCC(=O)c1ccc(OCC(=O)NC(C)c2nnn[nH]2)cc1` (centres undefined), the cytotoxicity at 10 µM was -1.62%.

As for `CCCOC(C)C(=O)N1CCC(O)(c2ccc3nc(C)ccc3c2)CC1` (centres undefined), the cytotoxicity at 10 µM was found to be 1.12%.

Turning to `O=C(Nc1ccc(S(=O)(=O)Nc2c(F)cccc2F)cc1)N1CCCC1`, the cytotoxicity at 10 µM was determined as 5.66%.

`O=C(c1ccc(C2CCCO2)s1)N1CCOCC1` (centres undefined): the cytotoxicity at 10 µM worked out at 10.3%.

In the case of `CCc1cc(N2CCNCC2)n2nc(C)c(C)c2n1`, the cytotoxicity at 10 µM is -2.59%.

With `CCOC(=O)C1CCCN(c2ccc(-c3nc(C)no3)cn2)C1` (centres undefined), the cytotoxicity at 10 µM was -3.74%.

For the molecule `CC(COc1ccccc1)NCc1nc(-c2cccnc2)no1` (centres undefined), the cytotoxicity at 10 µM is -14.1%.

Take `Cc1ccc(NC2CCN(C(=O)CCc3nccs3)CC2)nn1`: the cytotoxicity at 10 µM was -9.93%.

Take `Cc1ccccc1CNC(=O)CN1CCCC(Cc2nccn2C)C1` (centres undefined): the cytotoxicity at 10 µM is -15.4%.

In the case of `Cc1ccc(-c2nnc(CN3CCCC(Cn4cncn4)C3)o2)cc1` (centres undefined), the cytotoxicity at 10 µM was -9.07%.

For the molecule `CC(O)CN1CCC(CNCc2ccccc2Cl)CC1` (centres undefined), the cytotoxicity at 10 µM is -11.9%.

Take `COc1cccc(COCC(=O)N2CCCCCC2)c1`: the cytotoxicity at 10 µM is -3.48%.

In the case of `O=C(CCCc1nnc(-c2ccccc2)o1)N1CCN(C2CC2)CC1`, the cytotoxicity at 10 µM was -12%.

For the molecule `Cc1nn(C)c(C)c1C1CCCN1CC(=O)Nc1ccc(Cl)cn1` (centres undefined), the cytotoxicity at 10 µM was -7.1%.

In the case of `CC(C)Oc1ncccc1CNC(=O)c1ccccn1`, the cytotoxicity at 10 µM was -21.3%.

`CCc1n[nH]c(C2CN(C(=O)c3cnc(C)nc3CC)CCO2)n1` (centres undefined): the cytotoxicity at 10 µM was -3.39%.

On to `CC(C(=O)Nc1ccnn1C(C)C)N1CCCN(c2nccs2)CC1` (centres undefined), for which the cytotoxicity at 10 µM was -9.39%.

Turning to `O=C1CCC2(CCC(NC3CCOCC3)CC2)N1Cc1ccccc1` (centres undefined), the cytotoxicity at 10 µM was -0.0368%.

Regarding `O=C(CN1CC(c2nc(C3CC3)no2)C1)NCc1ccc(F)cc1`, the cytotoxicity at 10 µM was 0.291%.

As to `Cc1ccc(CN2CCCn3cnc(COCC4CC4)c3C2)o1`, the cytotoxicity at 10 µM was found to be 8.82%.

For `CC(C)n1cnc2c1C(C(=O)N1CCOCC1)N(CC1CC1)CC2` (centres undefined), the cytotoxicity at 10 µM stood at 7.98%.

As for `Cc1cnc(N2CCC3(C2)C(=O)N(C)CCN3Cc2cccnc2)nc1` (centres undefined), the cytotoxicity at 10 µM was -6.98%.

For `CN(C)C(=O)NCc1nnn2c1CN(CC1CCOCC1)CCC2`, the cytotoxicity at 10 µM was -128%.

On to `NCC1(c2cccc(Br)c2)CCOCC1`, for which the cytotoxicity at 10 µM is -8.45%.

Consider `O=C(C1CC1)N1CC[C@@H]2[C@H](CC1)N(Cc1cccnc1)CCS2(=O)=O`, for which the cytotoxicity at 10 µM is -1.84%.

`CC(C)N(C)Cc1nnn2c1CN(Cc1cccnc1)CCC2`: the cytotoxicity at 10 µM was found to be 11.3%.

Regarding `O=C(C1CCC1)N1C[C@H]2CC[C@@H](C1)N(S(=O)(=O)c1ccccc1)C2`, the cytotoxicity at 10 µM is -10%.

Consider `O=C(c1cccnc1)N1C[C@H]2CC[C@@H](C1)N(Cc1cccc(Cl)c1F)C2`, for which the cytotoxicity at 10 µM was -9.24%.
